Here are results for ten compounds from ChEMBL document CHEMBL4359914, “Design, synthesis and biological evaluation of stereo- and regioisomers of amino aryl esters as multidrug resistance (MDR) reversers” (Eur J Med Chem, 2019).

pEC50, pIC50: −log10 of the molar value. Where only a bound is given, the exact number is not on record here.

Series [1] is described as follows: Chemical stability of compound assessed as half life in PBS at 1 uM incubated 120 mins by LC-MS/MS analysis. The class given is physicochemical. An outline of the steps: (§1)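 Analyte added to PBS or human plasma (healthy volunteer, stored at -80 °C) to 1 μM; incubated at 37 °C for 0, 30, 60 and 120 min, triplicate per time point. Internal standard solution added, centrifuged, supernatant dried under nitrogen and redissolved. Analyte quantified by LC-MS/MS in MRM mode; half-life derived from decay rate k.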

Series [2] concerns the target T1, ATP-dependent translocase ABCB1 (Homo sapiens, UniProt P08183). The experiment in a line: Inhibition of P-gp in human K562/DOX cells assessed as drug level causing maximum increase in nuclear pirarubicin concentration incubated for 30 mins by fluorescence based assay relative to control. The class given is cell-based. The settings on record: 0.5 h.
The target of series [3] is T2, Broad substrate specificity ATP-binding cassette transporter ABCG2 (Homo sapiens, UniProt Q9UNQ0).
T2 sequence (Q9UNQ0 whole entry): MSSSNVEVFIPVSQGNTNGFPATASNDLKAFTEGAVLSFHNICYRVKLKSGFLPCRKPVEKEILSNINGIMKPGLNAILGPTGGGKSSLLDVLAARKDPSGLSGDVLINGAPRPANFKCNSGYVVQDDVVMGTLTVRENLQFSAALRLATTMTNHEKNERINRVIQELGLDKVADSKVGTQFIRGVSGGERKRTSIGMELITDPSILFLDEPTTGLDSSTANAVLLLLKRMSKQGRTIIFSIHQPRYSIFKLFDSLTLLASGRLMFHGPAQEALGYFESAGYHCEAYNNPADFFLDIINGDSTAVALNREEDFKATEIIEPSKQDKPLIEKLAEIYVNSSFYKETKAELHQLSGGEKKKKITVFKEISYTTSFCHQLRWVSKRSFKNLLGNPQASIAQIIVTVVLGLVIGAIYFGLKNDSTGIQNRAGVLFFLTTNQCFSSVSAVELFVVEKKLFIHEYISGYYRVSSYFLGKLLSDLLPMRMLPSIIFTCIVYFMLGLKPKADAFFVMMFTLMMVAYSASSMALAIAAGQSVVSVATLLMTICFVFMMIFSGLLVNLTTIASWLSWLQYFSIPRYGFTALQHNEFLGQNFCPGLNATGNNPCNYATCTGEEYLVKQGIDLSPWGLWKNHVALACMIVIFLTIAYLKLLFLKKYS
The experiment in a line: Inhibition of BCRP (unknown origin) expressed in MDCK cells assessed as increase in Hoechst 33342 accumulation incubated for 30 mins by Hoechst 33342 dye based fluorescence assay. The settings on record: read-out: EC50. Format: cell-based.

For series [4], the target named is T1, ATP-dependent translocase ABCB1. The experiment in a line: Inhibition of P-gp in human K562/DOX cells assessed as drug level causing 50% increase in nuclear pirarubicin concentration incubated for 30 mins by fluorescence based assay. Format: cell-based. To be noted: read-out: I0.5.
Series [5] has the same target. The experiment in a line: Inhibition of P-gp (unknown origin) expressed in MDCK-MDR1 cells assessed as increase in calcein-AM accumulation incubated for 30 mins by calcein-AM dye based fluorescence assay. The class given is cell-based.
Series [6] shares this target. In words: Inhibition of MDR1 (unknown origin) expressed in MDCK-MDR1 cells assessed as decrease in ATP consumption incubated for 2 hrs by ATPlite luminescence assay. Format: cell-based. To be noted: mdck-mdr1, 2 h.
Series [7] can be described thus: Stability of compound in human plasma assessed as half life at 1 uM incubated for 120 min by LC-MS/MS analysis. The class given is ADME, cell-free. A digest of the protocol:
as §1

T1 sequence (P08183 whole entry): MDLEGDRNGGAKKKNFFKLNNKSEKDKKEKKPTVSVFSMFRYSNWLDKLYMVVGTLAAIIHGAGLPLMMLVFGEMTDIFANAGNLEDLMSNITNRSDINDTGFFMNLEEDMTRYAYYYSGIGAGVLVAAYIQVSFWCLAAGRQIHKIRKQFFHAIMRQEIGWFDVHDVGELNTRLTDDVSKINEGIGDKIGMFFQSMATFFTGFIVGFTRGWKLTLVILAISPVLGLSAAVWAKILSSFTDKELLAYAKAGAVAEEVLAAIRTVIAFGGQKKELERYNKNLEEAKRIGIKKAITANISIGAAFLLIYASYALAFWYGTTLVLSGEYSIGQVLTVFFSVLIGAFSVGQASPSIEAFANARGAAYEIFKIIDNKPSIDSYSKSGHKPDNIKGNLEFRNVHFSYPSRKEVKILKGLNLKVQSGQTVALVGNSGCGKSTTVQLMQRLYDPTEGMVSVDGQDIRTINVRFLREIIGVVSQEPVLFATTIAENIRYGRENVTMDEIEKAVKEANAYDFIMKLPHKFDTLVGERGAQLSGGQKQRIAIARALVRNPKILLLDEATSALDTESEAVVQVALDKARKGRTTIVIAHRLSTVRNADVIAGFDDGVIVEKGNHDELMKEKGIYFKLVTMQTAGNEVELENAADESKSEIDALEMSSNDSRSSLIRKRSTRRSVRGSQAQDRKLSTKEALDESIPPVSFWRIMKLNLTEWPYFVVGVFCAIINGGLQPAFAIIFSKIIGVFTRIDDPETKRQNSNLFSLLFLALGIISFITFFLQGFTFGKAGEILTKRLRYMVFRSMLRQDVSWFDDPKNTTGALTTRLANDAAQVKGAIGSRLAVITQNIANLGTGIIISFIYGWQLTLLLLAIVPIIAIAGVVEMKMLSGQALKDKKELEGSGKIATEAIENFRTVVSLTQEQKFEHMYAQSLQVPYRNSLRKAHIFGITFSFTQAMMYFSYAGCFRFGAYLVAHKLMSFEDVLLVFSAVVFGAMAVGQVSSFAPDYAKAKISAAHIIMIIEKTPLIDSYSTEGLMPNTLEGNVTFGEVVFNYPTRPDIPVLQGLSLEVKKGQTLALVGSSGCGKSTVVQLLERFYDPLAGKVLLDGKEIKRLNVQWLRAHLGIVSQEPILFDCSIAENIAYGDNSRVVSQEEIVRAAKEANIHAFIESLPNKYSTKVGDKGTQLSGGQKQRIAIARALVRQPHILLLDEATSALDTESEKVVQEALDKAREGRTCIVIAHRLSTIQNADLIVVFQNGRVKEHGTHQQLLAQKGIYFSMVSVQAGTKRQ

The term half-life denotes how long it takes for the measured level to halve. A word on the pEC50: it is the negative decadic logarithm of the EC50, by convention in mol/L. As for `COc1cc(/C=C/C(=O)OCCCCCCCN(C)C[C@H](C)COC(=O)c2c3ccccc3cc3ccccc23)cc(OC)c1OC`, the half-life at 1 µM in series [1] and in series [7] was not below 4 h in each case. In series [2], the Alpha max turned out to be 0.99. In addition, the negative logarithm of the EC50 (pEC50) in series [3] was 5.14; in series [5], 5.98. Also, the pIC50 in series [4] was 7.10. In addition, the “inhibition (INH)” value in series [6] is given as “Not Active”.
As to `COc1cc(/C=C/C(=O)OC[C@@H](C)CN(C)CCCCCCCOC(=O)c2cc(OC)c(OC)c(OC)c2)cc(OC)c1OC`, the half-life at 1 µM in series [1] is not below 4 h; in series [7], 0.5 h. Besides, the Alpha max in series [2] came to 0.74. Besides, the pEC50 in series [3] is 5.64; in series [5] it was 6.49. Besides, in series [4], the pIC50 was 6.42. The “inhibition (INH)” value in series [6] is “Not Active”.
Take `COc1cc(/C=C/C(=O)OC[C@H](C)CN(C)CCCCCOC(=O)c2c3ccccc3cc3ccccc23)cc(OC)c1OC`: the half-life at 1 µM in series [1] and in series [7] was not below 4 h each time. Also, the Alpha max in series [2] turned out to be 0.88. In addition, the pEC50 in series [3] was 5.64; in series [5] it was 6.14. Moreover, the pIC50 in series [4] is 7.10. The “inhibition (INH)” value in series [6] is given as “Not Active”.
With `COc1cc(/C=C/C(=O)OCCCCCCCN(C)C[C@H](C)COC(=O)c2cc(OC)c(OC)c(OC)c2)cc(OC)c1OC`, the half-life at 1 µM in series [1] and in series [7] was not below 4 h each time. Further, the Alpha max in series [2] stood at 0.7. Further, the pEC50 in series [3] is 5.60; in series [5] it was 6.26. Moreover, in series [4], the pIC50 is 6.89. The “inhibition (INH)” value in series [6] is recorded as “Not Active”.
Consider `COc1cc(/C=C/C(=O)OC[C@@H](C)CN(C)CCCCCOC(=O)c2c3ccccc3cc3ccccc23)cc(OC)c1OC`, for which the half-life at 1 µM in series [1] and in series [7] was not below 4 h each time. The Alpha max in series [2] amounted to 0.79. Also, the negative logarithm of the EC50 (pEC50) is 5.33 in series [3] and 6.16 in series [5]. The pIC50 in series [4] is 7.52. Besides, in series [6], the “inhibition (INH)” value is recorded as “Not Active”.
`COc1cc(/C=C/C(=O)OCCCN(C)C[C@H](C)COC(=O)c2c3ccccc3cc3ccccc23)cc(OC)c1OC`: the half-life at 1 µM in series [1] and in series [7] was not below 4 h each time. In addition, the Alpha max in series [2] was determined as 0.99. Besides, the pEC50 is 4.96 in series [3] and 6.04 in series [5]. The pIC50 in series [4] is 7.40. In addition, the “inhibition (INH)” value in series [6] is “Not Active”.
Consider `COc1cc(/C=C/C(=O)OC[C@@H](C)CN(C)CCCCCCCOC(=O)c2c3ccccc3cc3ccccc23)cc(OC)c1OC`, for which the half-life at 1 µM in series [1] and in series [7] was not below 4 h throughout. Also, the Alpha max in series [2] turned out to be 0.8. Besides, the pEC50 in series [3] is 5.25; in series [5], 6.03. Further, the pIC50 in series [4] is 6.05. Further, the “inhibition (INH)” value in series [6] was “Not Active”.
Regarding `COc1cc(/C=C/C(=O)OC[C@H](C)CN(C)CCCCCCCOC(=O)c2cc(OC)c(OC)c(OC)c2)cc(OC)c1OC`, the half-life at 1 µM in series [1] is not below 4 h; in series [7], 1.23 h. Further, in series [2], the Alpha max is recorded as 0.81. In addition, the figures for the negative-log EC50 (pEC50) in series [3] and in series [5] were 5.33 and 6.09, respectively. In addition, the pIC50 in series [4] is 6.23. Further, in series [6], the “inhibition (INH)” value is given as “Not Active”.
Regarding `COc1cc(/C=C/C(=O)OCCCCCCCN(C)C[C@@H](C)COC(=O)c2c3ccccc3cc3ccccc23)cc(OC)c1OC`, the half-life at 1 µM in series [1] and in series [7] was not below 4 h throughout. Also, the Alpha max in series [2] was found to be 0.93. For the same compound, the results for the pEC50 in series [3] and in series [5] were 5.21 and 6.00, respectively. Besides, the pIC50 in series [4] was 6.70. For the same compound, in series [6], the “inhibition (INH)” value is listed as “Not Active”.
Take `COc1cc(/C=C/C(=O)OCCCN(C)C[C@@H](C)COC(=O)c2cc(OC)c(OC)c(OC)c2)cc(OC)c1OC`: the half-life at 1 µM in series [1] was not below 4 h; in series [7], 0.9 h. Besides, the Alpha max in series [2] came to 0.99. Further, the pEC50 in series [3] was 5.02; in series [5], 7.14. In addition, the pIC50 in series [4] is 6.96. In series [6], the “inhibition (INH)” value was “Not Active”.
